From PMC3799459 (Nucleic Acids Research, 2013)

How the values were obtained:
DNMT1 [1] = target: T1, DNMT1 (Homo sapiens, UniProt P26358); assay: SAM-competition assay on DNMT1; type: biochemical; conditions: SAM 0.5-15 µM, DNA duplex 1.0 µM, inhibitor IC10 to IC80
Procedure, shortened: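 DNMT1 Flashplate SPA in HEPES pH 7.2 buffer, 37°C, 2 h. [methyl-3H]SAM (0.6 TBq/mmol, isotopic dilution 1*:1) varied 0.5–15 µM at fixed 1.0 µM biotinylated DNA duplex. Test compound adjusted from IC10 to IC80 for each SAM level. IC50 at each SAM concentration from sigmoidal variable-slope fit; apparent kinetic constants per compound concentration by Michaelis–Menten fitting.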

DNMT1 [2] = target: T1, DNMT1; assay: DNA-competition assay on DNMT1; type: biochemical; conditions: DNA duplex 0.05-1.0 µM, SAM 15 µM (1*:2), inhibitor IC10 to IC80
Procedure, shortened: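 Streptavidin Flashplate SPA with DNMT1 in HEPES pH 7.2 reaction buffer (EDTA, KCl, BSA), 37°C for 2 h. Biotinylated DNA duplex varied 0.05–1.0 µM; [methyl-3H]SAM (0.6 TBq/mmol) fixed at 15 µM, isotopic dilution 1*:2. Test compound adjusted from IC10 to IC80 at each DNA level. IC50 per DNA concentration from sigmoidal variable-slope fit; apparent kinetic constants from Michaelis–Menten fits at each compound concentration.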

human DNMT3A (DNMT3A-C) = human DNMT3A (DNMT3A-C) (Homo sapiens, UniProt Q9Y6K1); assay: DNMT3A Flashplate SPA inhibition assay; type: biochemical
Chain of human DNMT3A (DNMT3A-C) (Q9Y6K1 624-912): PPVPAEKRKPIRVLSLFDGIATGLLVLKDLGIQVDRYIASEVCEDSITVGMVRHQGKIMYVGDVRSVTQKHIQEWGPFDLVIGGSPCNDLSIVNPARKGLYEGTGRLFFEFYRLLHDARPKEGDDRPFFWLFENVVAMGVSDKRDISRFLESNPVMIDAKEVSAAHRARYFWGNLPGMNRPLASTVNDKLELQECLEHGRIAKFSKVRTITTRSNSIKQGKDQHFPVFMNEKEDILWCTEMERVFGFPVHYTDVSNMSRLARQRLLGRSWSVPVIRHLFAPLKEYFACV

M.SssI = M.SssI (Spiroplasma monobiae, UniProt P15840); assay: M.SssI Flashplate SPA inhibition assay; type: biochemical, bacterial
Chain of M.SssI (P15840 whole entry): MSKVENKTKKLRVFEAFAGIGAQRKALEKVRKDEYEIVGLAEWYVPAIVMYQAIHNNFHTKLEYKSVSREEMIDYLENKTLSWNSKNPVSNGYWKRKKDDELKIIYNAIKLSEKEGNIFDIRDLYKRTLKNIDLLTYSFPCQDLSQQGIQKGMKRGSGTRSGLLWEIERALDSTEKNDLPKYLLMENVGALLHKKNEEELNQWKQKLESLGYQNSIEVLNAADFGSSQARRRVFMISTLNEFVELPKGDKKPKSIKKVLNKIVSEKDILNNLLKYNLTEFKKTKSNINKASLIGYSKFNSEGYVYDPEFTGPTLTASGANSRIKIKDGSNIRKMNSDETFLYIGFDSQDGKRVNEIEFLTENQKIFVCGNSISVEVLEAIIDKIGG
Procedure, shortened: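 Purchased M.SssI at 100 nM with 0.3 µM biotinylated non-methylated duplex and 1 µM SAM/[methyl-3H]SAM mix (3:1) in 1X NEBuffer 2; test compound ≤1% DMSO; 1 h at 37°C. Stopped in streptavidin Flashplate with 20 µM SAH, Tris-HCl pH 7.4; 1 h RT binding, Tween washes, scintillation cpm. %inhibition vs no-enzyme and no-compound controls; sigmoidal fit; two experiments in duplicate.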

DNMT1 [3] = target: T1, DNMT1; assay: DMSO tolerance of the DNMT1 Flashplate assay; type: biochemical
DNMT1 [4] = target: T1, DNMT1; assay: Km determination of DNMT1 substrates; type: biochemical; conditions: read-out: Km of DNA for DNMT1; DNA 0.05-1.0 µM, 15 µM SAM

T1 sequence (P26358 whole entry): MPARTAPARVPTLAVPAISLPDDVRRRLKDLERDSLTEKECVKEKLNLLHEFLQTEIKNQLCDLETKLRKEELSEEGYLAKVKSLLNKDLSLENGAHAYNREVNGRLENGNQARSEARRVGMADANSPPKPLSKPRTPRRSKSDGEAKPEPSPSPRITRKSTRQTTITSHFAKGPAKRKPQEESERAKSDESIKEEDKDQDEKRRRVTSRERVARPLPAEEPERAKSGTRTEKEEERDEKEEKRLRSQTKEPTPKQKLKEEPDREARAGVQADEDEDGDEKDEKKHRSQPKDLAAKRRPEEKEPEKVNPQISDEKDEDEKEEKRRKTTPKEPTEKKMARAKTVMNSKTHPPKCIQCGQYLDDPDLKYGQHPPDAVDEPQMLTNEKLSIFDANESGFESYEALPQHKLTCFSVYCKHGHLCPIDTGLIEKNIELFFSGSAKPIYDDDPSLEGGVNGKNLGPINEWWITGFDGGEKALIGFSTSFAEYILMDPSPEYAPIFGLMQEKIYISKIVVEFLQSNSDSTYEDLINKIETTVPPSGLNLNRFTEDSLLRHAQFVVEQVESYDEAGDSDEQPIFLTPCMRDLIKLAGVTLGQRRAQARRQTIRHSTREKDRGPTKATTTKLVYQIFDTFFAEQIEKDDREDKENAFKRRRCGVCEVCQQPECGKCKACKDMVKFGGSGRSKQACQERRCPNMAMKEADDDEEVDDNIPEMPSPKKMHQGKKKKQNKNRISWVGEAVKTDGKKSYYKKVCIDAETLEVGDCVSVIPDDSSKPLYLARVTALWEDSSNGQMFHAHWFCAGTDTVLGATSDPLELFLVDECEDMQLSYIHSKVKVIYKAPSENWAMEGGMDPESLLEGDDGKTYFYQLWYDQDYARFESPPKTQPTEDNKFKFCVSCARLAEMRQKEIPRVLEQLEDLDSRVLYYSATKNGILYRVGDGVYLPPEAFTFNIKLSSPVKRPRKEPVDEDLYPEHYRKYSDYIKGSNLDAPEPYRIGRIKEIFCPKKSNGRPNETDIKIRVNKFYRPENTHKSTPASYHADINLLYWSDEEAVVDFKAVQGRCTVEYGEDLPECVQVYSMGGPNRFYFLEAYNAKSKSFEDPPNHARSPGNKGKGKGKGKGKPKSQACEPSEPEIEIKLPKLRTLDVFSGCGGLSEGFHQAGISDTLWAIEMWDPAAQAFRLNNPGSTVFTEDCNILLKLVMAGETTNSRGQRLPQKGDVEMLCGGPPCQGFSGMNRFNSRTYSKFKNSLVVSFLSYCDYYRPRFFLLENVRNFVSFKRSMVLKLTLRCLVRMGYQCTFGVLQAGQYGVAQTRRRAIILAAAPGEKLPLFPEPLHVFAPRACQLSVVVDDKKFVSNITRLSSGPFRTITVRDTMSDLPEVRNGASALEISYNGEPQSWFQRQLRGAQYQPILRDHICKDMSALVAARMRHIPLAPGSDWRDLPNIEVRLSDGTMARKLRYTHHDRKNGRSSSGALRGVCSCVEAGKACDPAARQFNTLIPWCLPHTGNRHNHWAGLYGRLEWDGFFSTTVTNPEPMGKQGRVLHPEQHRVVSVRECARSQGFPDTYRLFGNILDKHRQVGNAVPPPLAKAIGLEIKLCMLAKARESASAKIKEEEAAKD

In the case of Nc1ncnc2c1ncn2[C@@H]1O[C@H](C[C@@H](N)CC[C@H](N)C(=O)O)[C@@H](O)[C@H]1O [Sinefungin], the “Mechanism of inhibition towards SAM” value (DNMT1 [1]) is reported as “SAM-competitive”, the “Mechanism of inhibition towards DNA” value (DNMT1 [2]) is reported as “uncompetitive inhibition” and the IC50 (human DNMT3A (DNMT3A-C)) is reported as 1.8 ± 0.6 µM. It also gave an IC50 (M.SssI) of 45 ± 7 µM.

With O=C1c2ccccc2OC(c2ccccc2)C1(Cl)[N+](=O)[O-] (stereo not drawn) [Compound 47, 3-chloro-3-nitroflavanone] the “Mechanism of inhibition towards SAM” value (DNMT1 [1]) was “SAM non-competitive inhibitor” and the “Mechanism of inhibition towards DNA” value (DNMT1 [2]) was “uncompetitive behavior”.

In the case of C[S+](C)[O-] [DMSO], the “Stimulation of DNMT1 activity” value (DNMT1 [3]; 1 to 10% (v/v) DMSO) is reported as less than 10% and the “Effect on DNMT1 activity” value (DNMT1 [3]; 15 to 50% (v/v) DMSO) is reported as “inhibition”.

B1: DNA: biotinylated hemimethylated DNA duplex with 8 CpG, substrate of DNMT1 (Table 1) (nucleic acid)
sense: GATCGCCGATGCGCGAATCGCGATCGATGCGAT
antisense: ATCGCATCGATCGCGATTCGCGCATCGGCGATC
modifications: biotin; hemimethylated CpG; printed: 5′-GATmCGCmCGATGmCGmCGAATmCGmCGATmCGATGmCGAT
B1 was tested, and the Km (DNMT1 [4]) was roughly 0.27 µM.
